{"data": "Assay results collected from several papers", "cell line": "RPMI-8226", "observed": "cell growth or viability", "note": "Lines come from different studies, so protocols differ."}
{"SMILES": "N[C@@H]1CCCN(c2c(/C=C3\\SC(=O)NC3=O)cccc2-c2ccccc2)C1", "assay": "thymidine uptake", "endpoint": "GI50", "result": "2630 nM"}
{"SMILES": "COc1ccc(C(=O)/C=C/c2ccc(Cl)c(Cl)c2)cc1S(N)(=O)=O", "assay": "SRB", "setting": "10 µM", "endpoint": "inhibition", "result": "107%"}
{"SMILES": "COc1cc(Nc2nccc(-c3cnn4nc(OC)ccc34)n2)cc(C(F)(F)F)c1", "assay": "ATP luminescence", "endpoint": "IC50", "result": "220 nM"}
{"SMILES": "Cc1cc(C)n(C(=S)[S][Au][PH](CCCCCC[PH]([Au][S]C(=S)n2nc(C)cc2C)(c2ccccc2)c2ccccc2)(c2ccccc2)c2ccccc2)n1", "endpoint": "GI50", "result": "140 nM"}
{"SMILES": "COc1ccc(C(=O)Nc2cccc(-c3nc(NC(P(=O)(O)O)P(=O)(O)O)c4ccsc4n3)c2)cc1F", "assay": "MTS", "setting": "72 h", "endpoint": "EC50", "result": "460 nM"}
{"SMILES": "CC(C)C[C@H](NC(=O)[C@H](Cc1ccccc1)NC(=O)c1cnccn1)B(O)O", "assay": "ATP luminescence", "endpoint": "IC50", "result": "3.5 nM"}
{"SMILES": "CCC[C@H](Nc1nc(-c2ccc(NC(=O)NCC)c(OC)c2)ncc1C)c1cccnc1", "assay": "fluorescence", "setting": "72 h", "endpoint": "IC50", "result": "18.3 nM"}
{"SMILES": "O=C(Nc1cccc(-c2nc(NC(P(=O)(O)O)P(=O)(O)O)c3ccsc3n2)c1)c1ccc(C(F)(F)F)cc1", "assay": "MTS", "setting": "72 h", "endpoint": "EC50", "result": "710 nM"}
{"SMILES": "COc1ccc(C(=O)/C=C/c2c(F)cccc2Cl)cc1S(N)(=O)=O", "assay": "SRB", "setting": "10 µM", "endpoint": "inhibition", "result": "110%"}
{"SMILES": "COc1cccc(Oc2ccccc2NC(=O)CNC(=O)c2cccc3ccccc23)c1", "assay": "SRB", "setting": "48 h", "endpoint": "GI50", "result": "955 nM"}
{"SMILES": "C=CC(=O)N1CCC[C@@H](n2nc(-c3ccc(Oc4ccccc4)cc3)c3c(N)ncnc32)C1", "setting": "48 h", "endpoint": "GI50", "result": "> 10000 nM"}
{"SMILES": "CC[C@]1(O)C[C@H]2CN(CCc3c([nH]c4ccccc34)[C@@](C(=O)OC)(c3cc4c(cc3OC)N(C=O)[C@H]3[C@@](O)(C(=O)OC)[C@H](OC(C)=O)[C@]5(CC)C=CCN6CC[C@]43[C@@H]65)C2)C1", "assay": "fluorescence", "setting": "72 h", "endpoint": "IC50", "result": "17.9 nM"}
{"SMILES": "CC(C)C[C@H](NC(=O)[C@H](Cc1ccccc1)NC(=O)c1cnccn1)B(O)O", "assay": "ATP luminescence", "endpoint": "EC50", "result": "3.9 nM"}
